This note sets out measurements from ChEMBL document CHEMBL1153534, “Design and synthesis of androgen receptor antagonists with bulky side chains for overcoming antiandrogen resistance” (J Med Chem, 2009).

Experiment [1] relates to LNCaP. Nature of the experiment: Cytotoxicity against human LNCAP cells after 72 hrs by MTT assay. In kind it is functional, cell-based.
A further experiment deals with CWR22R. Nature of the experiment: Cytotoxicity against human 22Rv1 cells after 72 hrs by MTT assay. Type of experiment: functional, cell-based. As to conditions: 22Rv1, 72 h.
Experiment [2] can be described thus: Cytotoxicity against human C4-2B cells after 72 hrs by MTT assay. As to conditions: LNCaP C4-2B. In kind it is functional, cell-based.
In experiment [3] the test system is PC-3. Nature of the experiment: Cytotoxicity against human PC3 cells after 72 hrs by MTT assay. Type of experiment: functional, cell-based. The conditions noted are these: Homo sapiens, PC-3, 72 h; read-out: IC50. (In general: Tetrazolium dyes change colour on reduction, which living cells bring about.)
A short description of experiment [4]: Cytotoxicity against human MDA PCa 2b cells after 72 hrs by MTT assay. In kind it is functional, cell-based.
Experiment [5] has as its target T1, Androgen receptor (Homo sapiens) (UniProt P10275).
T1 sequence (whole entry): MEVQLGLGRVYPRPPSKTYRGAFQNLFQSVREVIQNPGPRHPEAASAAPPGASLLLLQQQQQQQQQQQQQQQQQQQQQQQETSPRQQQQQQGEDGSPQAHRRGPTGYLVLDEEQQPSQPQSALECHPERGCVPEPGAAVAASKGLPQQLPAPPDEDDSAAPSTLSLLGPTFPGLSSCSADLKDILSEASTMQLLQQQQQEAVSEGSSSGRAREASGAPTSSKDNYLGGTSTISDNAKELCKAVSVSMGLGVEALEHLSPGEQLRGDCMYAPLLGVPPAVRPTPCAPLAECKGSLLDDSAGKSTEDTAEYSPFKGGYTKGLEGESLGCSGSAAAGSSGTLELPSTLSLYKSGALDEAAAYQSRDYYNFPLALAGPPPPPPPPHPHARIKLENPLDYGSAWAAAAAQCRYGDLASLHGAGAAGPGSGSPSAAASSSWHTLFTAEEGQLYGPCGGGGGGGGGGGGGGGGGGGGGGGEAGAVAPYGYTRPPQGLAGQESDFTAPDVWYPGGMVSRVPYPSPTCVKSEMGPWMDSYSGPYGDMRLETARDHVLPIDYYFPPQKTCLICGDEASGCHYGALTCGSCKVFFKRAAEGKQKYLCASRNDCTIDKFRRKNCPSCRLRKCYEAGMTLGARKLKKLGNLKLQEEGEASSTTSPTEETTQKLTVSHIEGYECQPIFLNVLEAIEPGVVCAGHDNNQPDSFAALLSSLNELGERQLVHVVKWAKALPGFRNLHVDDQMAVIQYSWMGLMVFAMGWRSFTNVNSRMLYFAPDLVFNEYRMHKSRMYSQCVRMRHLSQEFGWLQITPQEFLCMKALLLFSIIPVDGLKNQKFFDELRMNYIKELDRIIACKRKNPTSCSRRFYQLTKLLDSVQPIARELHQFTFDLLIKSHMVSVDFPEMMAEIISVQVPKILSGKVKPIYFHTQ
Kind of experiment: Activity in human PC3 cells expressing wild-type androgen receptor assessed as ARE-dependent transactivation at 0.1 uM after 24 hrs by luciferase reporter gene assay in absence of DHT. The conditions noted are these: PC-3. Type of experiment: cell-based. In outline:
(§1)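 PC-3 cells, which lack endogenous AR, transiently transfected with plasmids expressing human AR (WT, T877A, W741C or H874Y) plus an ARE-driven MMTV-luc reporter. Cells were treated with or without 0.1 nM DHT. Firefly luciferase was standardized to a Renilla control and normalized to the 0.1 nM DHT signal. Mean ± sd.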

For experiment [6], the system named is Androgen receptor (Homo sapiens), P10275 [T878A]. Kind of experiment: Activity in human PC3 cells expressing androgen receptor T877A mutant assessed as ARE-dependent transactivation at 0.1 uM after 24 hrs by luciferase reporter gene assay in absence of DHT. Type of experiment: cell-based. As to conditions: PC-3. In outline: as §1
(In a reporter assay the amount or activity of a reporter protein is the signal.)

Experiment [7] relates to PC-3. Kind of experiment: Activity in human PC3 cells expressing androgen receptor H874Y mutant assessed as ARE-dependent transactivation at 0.1 uM after 24 hrs by luciferase reporter gene assay in absence of DHT. In kind it is cell-based. In short, it runs like this: as §1
Experiment [8] has as its target T1, Androgen receptor (Homo sapiens). Nature of the experiment: Activity in human PC3 cells expressing wild-type androgen receptor assessed as ARE-dependent transactivation at 1 uM after 24 hrs by luciferase reporter gene assay in absence of DHT. As to conditions: PC-3. Type of experiment: cell-based. In outline:
as §1

Experiment [9] has as its system PC-3. Kind of experiment: Antiandrogenic activity in human PC3 cells expressing androgen receptor T877A mutant assessed as inhibition of DHT-induced ARE-dependent transactivation at 1 uM after 24 hrs by luciferase reporter gene assay. In kind it is cell-based. In short, it runs like this: as §1
Experiment [10] has as its system LNCaP. Kind of experiment: Suppression of DHT-stimulated growth of human LNCAP cells after 72 hrs with increasing concentration of DHT. In kind it is functional, cell-based.
For experiment [11], the system named is PC-3. Nature of the experiment: Suppression of DHT-stimulated growth of human PC3 cells after 72 hrs with increasing concentration of DHT. Type of experiment: functional, cell-based.
The target in experiment [12] is T2, Progesterone receptor (Homo sapiens) (UniProt P06401).
T2 sequence (whole entry): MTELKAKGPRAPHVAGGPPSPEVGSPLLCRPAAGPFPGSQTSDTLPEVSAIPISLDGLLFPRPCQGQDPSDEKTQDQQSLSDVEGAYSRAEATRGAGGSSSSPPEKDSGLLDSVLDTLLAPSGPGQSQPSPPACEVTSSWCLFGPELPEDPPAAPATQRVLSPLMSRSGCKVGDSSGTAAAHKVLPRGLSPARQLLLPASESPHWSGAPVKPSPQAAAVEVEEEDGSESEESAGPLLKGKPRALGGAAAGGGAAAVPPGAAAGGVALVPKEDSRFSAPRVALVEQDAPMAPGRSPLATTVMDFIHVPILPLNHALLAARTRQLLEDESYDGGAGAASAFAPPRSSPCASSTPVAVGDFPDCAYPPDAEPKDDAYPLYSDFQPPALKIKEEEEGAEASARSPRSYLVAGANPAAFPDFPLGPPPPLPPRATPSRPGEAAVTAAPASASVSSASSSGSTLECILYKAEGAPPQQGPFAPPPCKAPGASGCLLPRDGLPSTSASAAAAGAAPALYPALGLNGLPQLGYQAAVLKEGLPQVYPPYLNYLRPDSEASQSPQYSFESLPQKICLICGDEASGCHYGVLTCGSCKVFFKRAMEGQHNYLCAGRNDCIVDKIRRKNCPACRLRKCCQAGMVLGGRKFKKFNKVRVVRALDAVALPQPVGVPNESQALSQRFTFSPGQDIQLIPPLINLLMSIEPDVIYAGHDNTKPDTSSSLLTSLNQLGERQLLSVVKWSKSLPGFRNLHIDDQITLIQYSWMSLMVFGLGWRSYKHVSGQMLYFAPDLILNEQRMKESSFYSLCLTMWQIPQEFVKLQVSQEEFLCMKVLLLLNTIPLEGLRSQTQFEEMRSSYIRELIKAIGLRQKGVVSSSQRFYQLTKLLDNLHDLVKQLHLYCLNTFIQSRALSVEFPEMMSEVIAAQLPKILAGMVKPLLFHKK
Kind of experiment: Antagonist activity at human PR B-form expressed in human PC3 cells assessed as inhibition of R5020-induced transactivation at 1 uM after 24 hrs by luciferase reporter gene assay. In kind it is functional, cell-based. The conditions noted are these: PC-3. In short, it runs like this: (§2)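 PC-3 cells carrying a luciferase reporter for transactivation by the human PR B form. Antagonist mode used 10 nM R5020 as the agonist. Agonist mode ran in the absence of R5020. Luciferase read-out.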

The target of experiment [13] is T2, Progesterone receptor (Homo sapiens). Kind of experiment: Agonist activity at human PR B-form expressed in human PC3 cells assessed as receptor transactivation at 1 uM after 24 hrs by luciferase reporter gene assay. In kind it is functional, cell-based. The conditions noted are these: PC-3. In short, it runs like this: as §2

Calls of active or inactive are those of the source. The calls are words filed in the database; no cut-off is given here.

The IC50 is the concentration needed to halve the response being measured.

Androgen receptor (Homo sapiens), P10275 [T878A], sequence (P10275 whole entry T878A): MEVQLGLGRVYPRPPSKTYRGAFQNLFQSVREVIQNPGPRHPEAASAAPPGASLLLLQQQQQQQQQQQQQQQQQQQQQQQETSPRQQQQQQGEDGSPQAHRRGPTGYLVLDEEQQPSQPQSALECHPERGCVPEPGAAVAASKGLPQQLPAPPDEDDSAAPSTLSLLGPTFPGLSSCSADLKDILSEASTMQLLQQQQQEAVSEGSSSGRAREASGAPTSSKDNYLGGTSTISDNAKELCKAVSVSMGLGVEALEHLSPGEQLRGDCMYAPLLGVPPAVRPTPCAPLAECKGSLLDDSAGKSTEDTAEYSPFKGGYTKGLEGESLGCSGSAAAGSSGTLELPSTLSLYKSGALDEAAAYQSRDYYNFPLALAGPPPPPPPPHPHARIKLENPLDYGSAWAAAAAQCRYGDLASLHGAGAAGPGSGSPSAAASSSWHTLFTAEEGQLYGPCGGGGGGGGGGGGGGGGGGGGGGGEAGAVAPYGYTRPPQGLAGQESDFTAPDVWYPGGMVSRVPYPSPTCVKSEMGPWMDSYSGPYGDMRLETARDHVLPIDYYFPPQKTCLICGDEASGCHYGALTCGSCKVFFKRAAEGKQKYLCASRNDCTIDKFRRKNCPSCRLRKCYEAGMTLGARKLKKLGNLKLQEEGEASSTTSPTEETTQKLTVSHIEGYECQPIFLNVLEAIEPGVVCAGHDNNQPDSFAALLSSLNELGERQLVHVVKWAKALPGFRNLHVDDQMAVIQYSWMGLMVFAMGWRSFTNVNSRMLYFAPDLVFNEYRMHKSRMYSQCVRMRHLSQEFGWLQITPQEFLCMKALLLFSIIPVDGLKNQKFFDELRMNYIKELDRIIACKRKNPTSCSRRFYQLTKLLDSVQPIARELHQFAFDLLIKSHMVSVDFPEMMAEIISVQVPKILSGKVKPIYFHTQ

Consider `COc1cc(/C=C(\C(=O)/C=C/C2=C(C)CCCC2(C)C)C(=O)/C=C/c2ccc(O)c(OC)c2)ccc1O`, for which the IC50 in the experiment on LNCaP [1] amounted to 1300 nM; in the experiment on CWR22R, 2200 nM; in experiment [2] it was 1600 nM; in the experiment with PC-3 [3], 4.2 µM; in experiment [4] it was 2500 nM. For the same compound, the result (in experiment [5]; in experiment [6]; in the experiment on PC-3 [7]; in experiment [8]; with LNCaP [10]; in experiment [12]) was inactive. Besides, the result in experiment [13] was inactive. Further, the result in the experiment on PC-3 [9] and in the experiment on PC-3 [11] was Active.
